The values below come from ChEMBL document CHEMBL6134795, “Mannich reaction mediated derivatization of chromones and their biological evaluations as putative multipotent ligands for the treatment of Alzheimer's disease” (RSC Med Chem, 2024).

Data set [1] addresses Acetylcholinesterase (Homo sapiens, UniProt P22303). Nature of the data set: Reversible inhibition of AChE (unknown origin) assessed as residual activity at 100 times IC50 incubated for 30 mins by dilution method relative to control. A digest of the protocol: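 Samples then diluted 100-fold with substrate, giving final inhibitor levels of 0.1× and 1× IC50. Recovered activity measured relative to control; triplicate.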

In data set [2] the target is T1, Amine oxidase [flavin-containing] B (Homo sapiens, UniProt P27338).
T1 sequence (P27338 whole entry): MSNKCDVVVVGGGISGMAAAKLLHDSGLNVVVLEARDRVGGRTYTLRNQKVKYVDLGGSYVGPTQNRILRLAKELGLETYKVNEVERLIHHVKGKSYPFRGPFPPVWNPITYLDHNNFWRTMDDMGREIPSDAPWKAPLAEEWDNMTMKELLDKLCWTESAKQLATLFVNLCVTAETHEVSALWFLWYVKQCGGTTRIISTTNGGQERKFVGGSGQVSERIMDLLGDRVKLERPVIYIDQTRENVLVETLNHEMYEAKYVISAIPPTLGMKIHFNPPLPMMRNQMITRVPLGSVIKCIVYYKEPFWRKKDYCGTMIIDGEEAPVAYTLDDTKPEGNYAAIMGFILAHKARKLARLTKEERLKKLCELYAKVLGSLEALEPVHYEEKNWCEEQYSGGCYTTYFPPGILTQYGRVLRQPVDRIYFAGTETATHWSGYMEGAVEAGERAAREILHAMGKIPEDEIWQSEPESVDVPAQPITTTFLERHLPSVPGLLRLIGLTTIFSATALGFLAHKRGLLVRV
The data set can be described thus: Reversible inhibition of MAO-B (unknown origin) assessed as residual activity at 100 times IC50 incubated for 30 mins by dilution method relative to control. To be noted: 0.5 h.

Each structure is given as a SMILES string.

Sequence of Acetylcholinesterase (P22303 whole entry): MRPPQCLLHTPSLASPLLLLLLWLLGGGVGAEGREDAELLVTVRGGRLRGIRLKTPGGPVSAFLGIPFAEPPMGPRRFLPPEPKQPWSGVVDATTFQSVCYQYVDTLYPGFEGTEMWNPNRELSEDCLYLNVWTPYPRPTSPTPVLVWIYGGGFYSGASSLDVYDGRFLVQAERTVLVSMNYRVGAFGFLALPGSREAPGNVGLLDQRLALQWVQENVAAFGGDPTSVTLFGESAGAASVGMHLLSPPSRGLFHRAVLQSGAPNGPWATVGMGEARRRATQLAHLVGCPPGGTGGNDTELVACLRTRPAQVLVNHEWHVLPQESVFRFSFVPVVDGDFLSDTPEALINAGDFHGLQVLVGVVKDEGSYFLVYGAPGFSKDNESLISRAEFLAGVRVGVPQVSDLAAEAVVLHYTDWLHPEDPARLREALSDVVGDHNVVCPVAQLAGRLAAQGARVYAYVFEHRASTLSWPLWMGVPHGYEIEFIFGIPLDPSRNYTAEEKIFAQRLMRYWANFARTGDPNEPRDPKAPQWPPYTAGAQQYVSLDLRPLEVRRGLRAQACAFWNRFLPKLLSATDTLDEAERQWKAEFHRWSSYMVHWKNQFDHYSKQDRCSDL

Turning to `C#CCCCOc1ccc(-c2cc(=O)c3ccccc3o2)cc1CN1CCCCC1`, the Activity in data set [1] is 17.7%; in data set [2], 15%.
